Converted amounts (≈) assume the structure as drawn. The source made the active and inactive calls. No cut-off for these calls is given here.
Assays:
[1] = molecular target: T1, Dual specificity tyrosine-phosphorylation-regulated kinase 1B (Homo sapiens, UniProt Q9Y463); assay: Inhibition of recombinant Dyrk1B (unknown origin) using FITC-Asp-His-Thr-Gly-Phe-Leu-Thr-Glu-Tyr-Val-Ala-Thr-Arg-NH2 as substrate after 60 mins
[2] = molecular target: T1, Dual specificity tyrosine-phosphorylation-regulated kinase 1B; assay: Inhibition of human full length C-terminal c-Myc tagged Dyrk1B phosphorylation overexpressed in monkey COS1 cells after 5 hrs by ELISA; type: cell-based, COS-1
[3] = Intrinsic clearance in Wistar Han rat hepatocytes assessed per 10^6 cells; type: ADME, cell-based, Hepatocyte; details: read-out: CLH
In short: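 Intrinsic clearance in Wistar Han rat hepatocytes, expressed as μL/min/1 × 10⁶ cells.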

[4] = Clearance in Wistar Han rat plasma at 2 umol/kg; type: ADME, cell-free
[5] = molecular target: Cyclin-dependent kinase 2 (Homo sapiens, UniProt P24941); assay: Inhibition of human recombinant full length C-terminal His6-tagged CDK2 expressed in baculovirus infected Sf21 insect cells using fluorescence substrate after 60 mins by caliper off-chip incubation mobility shift assay
[6] = molecular target: Insulin-like growth factor 1 receptor (Homo sapiens, UniProt P08069); assay: Inhibition of human recombinant N-terminal His6-tagged IGF-1R using fluorescence substrate after 80 mins by caliper off-chip incubation mobility shift assay
Insulin-like growth factor 1 receptor, sequence (P08069 31-736 limits assumed): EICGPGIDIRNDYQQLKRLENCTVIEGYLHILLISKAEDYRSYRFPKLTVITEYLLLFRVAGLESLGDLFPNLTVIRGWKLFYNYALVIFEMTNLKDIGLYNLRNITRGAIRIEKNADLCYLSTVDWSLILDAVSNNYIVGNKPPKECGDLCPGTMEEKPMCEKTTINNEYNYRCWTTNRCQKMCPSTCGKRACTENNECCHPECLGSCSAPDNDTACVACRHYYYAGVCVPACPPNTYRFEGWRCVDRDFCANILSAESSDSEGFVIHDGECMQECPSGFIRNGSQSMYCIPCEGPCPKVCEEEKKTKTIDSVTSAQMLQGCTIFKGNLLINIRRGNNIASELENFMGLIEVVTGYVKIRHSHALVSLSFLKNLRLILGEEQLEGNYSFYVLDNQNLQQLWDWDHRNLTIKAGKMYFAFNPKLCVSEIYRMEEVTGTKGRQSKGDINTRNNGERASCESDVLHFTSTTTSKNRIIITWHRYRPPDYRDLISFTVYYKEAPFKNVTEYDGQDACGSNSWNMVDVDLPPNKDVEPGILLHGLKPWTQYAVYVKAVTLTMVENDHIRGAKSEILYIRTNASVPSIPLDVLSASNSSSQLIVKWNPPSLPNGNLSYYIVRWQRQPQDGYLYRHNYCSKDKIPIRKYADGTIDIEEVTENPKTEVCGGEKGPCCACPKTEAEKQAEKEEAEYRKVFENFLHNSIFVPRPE
Insulin-like growth factor 1 receptor, sequence (P08069 741-1367 limits assumed): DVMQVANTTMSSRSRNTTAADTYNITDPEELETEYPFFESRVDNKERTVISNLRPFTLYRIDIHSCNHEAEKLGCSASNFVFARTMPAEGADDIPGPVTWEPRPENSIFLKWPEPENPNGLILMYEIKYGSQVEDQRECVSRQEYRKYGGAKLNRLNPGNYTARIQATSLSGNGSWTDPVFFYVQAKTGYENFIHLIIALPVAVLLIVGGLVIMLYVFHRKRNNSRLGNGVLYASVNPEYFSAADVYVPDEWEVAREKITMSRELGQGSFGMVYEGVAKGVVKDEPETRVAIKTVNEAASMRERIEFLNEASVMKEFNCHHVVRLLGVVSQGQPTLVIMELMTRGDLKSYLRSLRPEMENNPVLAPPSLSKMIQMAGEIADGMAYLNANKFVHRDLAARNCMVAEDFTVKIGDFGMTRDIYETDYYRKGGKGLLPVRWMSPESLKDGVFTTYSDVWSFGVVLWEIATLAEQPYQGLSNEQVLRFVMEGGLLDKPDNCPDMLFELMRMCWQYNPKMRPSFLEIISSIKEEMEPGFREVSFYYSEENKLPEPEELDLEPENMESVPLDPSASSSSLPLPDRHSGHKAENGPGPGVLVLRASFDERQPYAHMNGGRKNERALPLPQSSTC

[7] = Oral bioavailability in Wistar Han rat at 3 umol/kg; type: ADME, organism-based; details: in vivo
A-375 = assay: Cytotoxicity against human A375 cells at 1.33 uM after 72 hrs by calcein green AM/propidium iodide staining-based assay in presence of AZD6244 relative to control; type: functional, cell-based
In short: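 A375 melanoma cells treated with AZD6244 with or without Dyrk1B inhibitor at 1.33 μM for 72 h. Viability by calcein green AM and propidium iodide staining; percentage of dead cells is mean and SEM of at least two separate experiments.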

[8] = Clearance in Wistar Han rat blood at 2 umol/kg; type: ADME, tissue-based; details: whole blood
Homo sapiens = species on record: Homo sapiens; assay: Selectivity ratio of IC50 for human recombinant N-terminal His6-tagged IGF-1R to IC50 for recombinant Dyrk1B (unknown origin)
[9] = molecular target: T2, Dual specificity protein kinase TTK (Homo sapiens, UniProt P33981); assay: Inhibition of human wild-type TTK (514 to 795) expressed in insect sf9 cells
T2 sequence (P33981 whole entry): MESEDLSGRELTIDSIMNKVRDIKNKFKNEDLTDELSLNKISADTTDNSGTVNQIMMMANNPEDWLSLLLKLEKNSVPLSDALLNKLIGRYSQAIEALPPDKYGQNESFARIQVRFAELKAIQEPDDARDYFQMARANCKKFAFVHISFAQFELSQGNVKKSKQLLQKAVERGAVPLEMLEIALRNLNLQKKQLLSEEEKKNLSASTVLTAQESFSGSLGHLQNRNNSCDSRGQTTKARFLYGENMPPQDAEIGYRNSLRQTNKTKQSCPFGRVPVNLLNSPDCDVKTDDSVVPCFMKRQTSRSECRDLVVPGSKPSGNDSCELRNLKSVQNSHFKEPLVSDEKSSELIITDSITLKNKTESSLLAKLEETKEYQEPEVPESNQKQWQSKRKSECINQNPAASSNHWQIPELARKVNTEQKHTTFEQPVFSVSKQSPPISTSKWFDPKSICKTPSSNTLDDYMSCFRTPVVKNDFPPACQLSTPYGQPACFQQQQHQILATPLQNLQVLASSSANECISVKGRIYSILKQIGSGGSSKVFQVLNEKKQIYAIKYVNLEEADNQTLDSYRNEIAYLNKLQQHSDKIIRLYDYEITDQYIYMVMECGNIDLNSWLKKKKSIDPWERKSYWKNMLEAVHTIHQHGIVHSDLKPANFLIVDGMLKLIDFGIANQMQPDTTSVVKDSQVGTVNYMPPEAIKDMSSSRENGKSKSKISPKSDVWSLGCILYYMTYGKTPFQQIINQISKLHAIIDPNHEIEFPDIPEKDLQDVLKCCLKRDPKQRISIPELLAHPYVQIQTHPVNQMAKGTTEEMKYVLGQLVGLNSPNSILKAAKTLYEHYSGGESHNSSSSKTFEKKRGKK

[10] = Aqueous solubility of the compound at pH 7.4; type: physicochemical; details: buffer
[11] = molecular target: T3, Dual specificity tyrosine-phosphorylation-regulated kinase 3 (Homo sapiens) (UniProt O43781); assay: Inhibition of Dyrk3 (unknown origin) at 1 uM
T3 sequence (whole entry): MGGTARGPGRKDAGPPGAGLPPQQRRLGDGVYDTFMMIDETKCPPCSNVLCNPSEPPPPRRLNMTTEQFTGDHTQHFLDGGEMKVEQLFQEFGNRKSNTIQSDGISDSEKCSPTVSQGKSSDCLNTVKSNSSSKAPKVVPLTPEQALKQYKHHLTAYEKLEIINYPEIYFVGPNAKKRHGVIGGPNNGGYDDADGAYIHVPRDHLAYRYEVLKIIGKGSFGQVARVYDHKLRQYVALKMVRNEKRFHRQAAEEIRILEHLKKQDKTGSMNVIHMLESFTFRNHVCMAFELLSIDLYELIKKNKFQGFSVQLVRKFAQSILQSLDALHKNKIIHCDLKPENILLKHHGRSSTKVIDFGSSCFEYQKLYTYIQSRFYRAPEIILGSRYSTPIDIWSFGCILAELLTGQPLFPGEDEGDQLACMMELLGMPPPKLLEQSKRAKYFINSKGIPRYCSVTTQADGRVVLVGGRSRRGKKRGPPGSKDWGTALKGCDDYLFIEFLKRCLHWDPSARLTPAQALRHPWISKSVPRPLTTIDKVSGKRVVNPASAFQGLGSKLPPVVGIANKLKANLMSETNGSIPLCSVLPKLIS
In short: (§1)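 Kinase panel of 124 kinases; single test concentration of 1 μM.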

[12] = molecular target: Dual specificity tyrosine-phosphorylation-regulated kinase 1A (Homo sapiens) (UniProt Q13627); assay: Inhibition of Dyrk1A (unknown origin) at 1 uM; in short: as §1
[13] = molecular target: T4, Dual specificity tyrosine-phosphorylation-regulated kinase 2 (Homo sapiens) (UniProt Q92630); assay: Inhibition of Dyrk2 (unknown origin) at 1 uM; in short: as §1
T4 sequence (whole entry): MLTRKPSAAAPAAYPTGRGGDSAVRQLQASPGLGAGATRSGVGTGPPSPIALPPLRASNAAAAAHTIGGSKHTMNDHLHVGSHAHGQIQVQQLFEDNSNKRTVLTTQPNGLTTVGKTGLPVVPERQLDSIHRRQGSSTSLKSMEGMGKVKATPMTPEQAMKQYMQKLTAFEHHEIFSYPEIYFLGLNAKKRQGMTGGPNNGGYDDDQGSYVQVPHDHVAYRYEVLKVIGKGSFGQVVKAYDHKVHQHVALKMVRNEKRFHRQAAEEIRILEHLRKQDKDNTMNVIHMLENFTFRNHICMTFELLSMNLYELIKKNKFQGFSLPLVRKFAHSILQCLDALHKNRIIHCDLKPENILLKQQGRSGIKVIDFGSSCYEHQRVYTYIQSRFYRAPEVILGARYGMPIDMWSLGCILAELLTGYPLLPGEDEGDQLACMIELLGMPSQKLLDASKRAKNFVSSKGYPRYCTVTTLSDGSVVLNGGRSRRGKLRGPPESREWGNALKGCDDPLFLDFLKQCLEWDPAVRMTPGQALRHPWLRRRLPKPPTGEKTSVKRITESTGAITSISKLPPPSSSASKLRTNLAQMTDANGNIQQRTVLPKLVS

[14] = molecular target: T5, Dual specificity tyrosine-phosphorylation-regulated kinase 4 (Homo sapiens, UniProt Q9NR20); assay: Inhibition of GST-tagged Dyrk4 (unknown origin) expressed in Escherichia coli using [33P]ATP[gammaP]/DYRKtide as substrate after 5 mins by liquid scintillation counting analysis
T5 sequence (Q9NR20 whole entry): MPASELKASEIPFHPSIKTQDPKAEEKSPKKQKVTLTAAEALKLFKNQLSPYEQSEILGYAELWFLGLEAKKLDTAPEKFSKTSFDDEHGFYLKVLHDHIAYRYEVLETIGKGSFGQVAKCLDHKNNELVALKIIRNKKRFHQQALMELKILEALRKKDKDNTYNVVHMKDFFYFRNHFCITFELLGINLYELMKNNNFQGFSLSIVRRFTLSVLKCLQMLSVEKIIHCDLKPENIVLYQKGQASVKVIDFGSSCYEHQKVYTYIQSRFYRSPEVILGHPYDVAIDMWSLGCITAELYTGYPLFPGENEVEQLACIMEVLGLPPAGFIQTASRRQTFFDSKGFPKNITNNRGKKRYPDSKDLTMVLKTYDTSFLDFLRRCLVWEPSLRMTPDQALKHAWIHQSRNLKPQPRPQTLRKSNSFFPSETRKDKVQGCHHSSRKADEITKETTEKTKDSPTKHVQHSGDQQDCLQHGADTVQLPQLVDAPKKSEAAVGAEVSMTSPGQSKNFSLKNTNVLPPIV

[15] = molecular target: T6, Dual specificity tyrosine-phosphorylation-regulated kinase 2 (Homo sapiens, UniProt Q92630); assay: Inhibition of GST-tagged Dyrk2 (unknown origin) expressed in Escherichia coli using [33P]ATP[gammaP]/DYRKtide as substrate after 5 mins by liquid scintillation counting analysis
T6 sequence (Q92630 whole entry): T4 sequence (whole entry)

T1 sequence (Q9Y463 whole entry): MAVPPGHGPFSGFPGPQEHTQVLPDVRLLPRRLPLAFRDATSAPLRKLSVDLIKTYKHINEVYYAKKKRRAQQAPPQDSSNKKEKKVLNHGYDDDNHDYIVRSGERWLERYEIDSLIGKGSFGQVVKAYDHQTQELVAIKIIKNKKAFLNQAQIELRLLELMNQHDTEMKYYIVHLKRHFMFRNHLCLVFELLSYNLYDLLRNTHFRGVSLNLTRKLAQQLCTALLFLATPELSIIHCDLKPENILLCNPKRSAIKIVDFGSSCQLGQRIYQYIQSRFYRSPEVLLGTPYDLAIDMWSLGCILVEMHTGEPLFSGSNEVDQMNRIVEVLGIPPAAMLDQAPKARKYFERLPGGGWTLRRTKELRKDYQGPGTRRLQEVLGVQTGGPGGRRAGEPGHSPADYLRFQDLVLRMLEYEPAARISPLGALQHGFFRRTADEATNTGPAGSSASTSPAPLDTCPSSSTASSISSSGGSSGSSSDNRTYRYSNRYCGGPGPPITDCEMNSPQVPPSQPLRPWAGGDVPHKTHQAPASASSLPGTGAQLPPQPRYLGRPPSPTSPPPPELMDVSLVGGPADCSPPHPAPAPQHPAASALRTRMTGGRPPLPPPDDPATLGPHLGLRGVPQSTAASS

Structure (SMILES)	IC50 [1]	IC50 [2]	hepatocyte CLint [3]	clearance [4]	IC50 [5]	IC50 [6]	further results
O=C(NC1CCCC1)c1ccc(-c2cc(-c3cc4c([nH]3)CCNC4=O)ccn2)cc1	43 nM	–	–	–	–	–	–
CN1CCN(c2ccc(Nc3cc(-c4c[nH]c5ccccc45)ncn3)cc2)CC1	85 nM	9960 nM	49 µL/min/1e6 cells	–	33200 nM	2410 nM	clearance [8]: 42 mL/min/kg; bioavailability [7]: 13%; Ratio IC50 (Homo sapiens): 28
COc1cc(OC2CCN(C)CC2)ccc1Nc1nccc(-c2c[nH]c3cnccc23)n1	140 nM	–	–	–	–	3300 nM	IC50 [9]: 20 nM
Cc1nccc2c(-c3ccnc(-c4ccc(S(C)(=O)=O)cc4)n3)c[nH]c12	14 nM	2120 nM	9 µL/min/1e6 cells	24 mL/min/kg	> 100000 nM	> 29000 nM	bioavailability [7]: 4%
COc1cc(N2CCN(C(C)=O)CC2)ccc1Nc1cc(-c2cn(C)c3cnccc23)ncn1	34 nM	–	11 µL/min/1e6 cells	16 mL/min/kg	14800 nM	> 100000 nM	bioavailability [7]: 5%; solubility [10]: 53 µM (≈ 24.2 µg/mL)
CS(=O)(=O)c1ccc(-c2nccc(-c3c[nH]c4cnccc34)n2)cc1	21 nM	898 nM	129 µL/min/1e6 cells	–	16900 nM	> 100000 nM	bioavailability [7]: 0%
CN1CCN(c2ccc(Nc3ncc(Cl)c(-c4c[nH]c5cnccc45)n3)cc2)CC1	25 nM	–	–	–	20 nM	30 nM	–
COc1cc(N2CCN(C(C)=O)CC2)ccc1Nc1cc(-c2c[nH]c3cnccc23)ncn1	16 nM	–	9 µL/min/1e6 cells	239 mL/min/kg	14100 nM	40500 nM	–
O=C(NC1CCCC1)c1ccc(-c2nccc(-c3c[nH]c4cnccc34)n2)cc1	98 nM	–	32 µL/min/1e6 cells	–	45900 nM	67700 nM	–
COc1ccc2c(c1)[nH]c1c(C)nccc12 [HARMINE]	–	–	–	–	–	–	IC50 [14]: 74000 nM; IC50 [15]: 2000 nM
Cc1nccc(-c2c[nH]c3cnccc23)n1	17 nM	3070 nM	–	–	38400 nM	> 100000 nM	–

The next lines start with results.

IC50 [1]	IC50 [2]	hepatocyte CLint [3]	clearance [4]	IC50 [5]	IC50 [6]	Structure (SMILES)	further results
2 nM	453 nM	13 µL/min/1e6 cells	179 mL/min/kg	577 nM	> 100000 nM	CN1CCN(c2ccc(Nc3cc(-c4c[nH]c5cnccc45)ncn3)cc2)CC1	–
5 nM	83 nM	< 5 µL/min/1e6 cells	38 mL/min/kg	17400 nM	51 nM	COc1cc(N2CCN(C)CC2)ccc1Nc1nccc(-c2c[nH]c3c(C)nccc23)n1	bioavailability [7]: 0%
1 nM	282 nM	11 µL/min/1e6 cells	375 mL/min/kg	12300 nM	34100 nM	COc1cc(N2CCN(C)CC2)ccc1Nc1cc(-c2c[nH]c3cnccc23)ncn1	–
7 nM	194 nM	–	–	56700 nM	> 100000 nM	Cc1nccc(-c2cn(Cc3ccccc3)c3cnccc23)n1	Activity (A-375): inactive
3 nM	378 nM	–	–	314 nM	7990 nM	c1cc2c(-c3ccnc4[nH]ccc34)c[nH]c2cn1	–
9 nM	–	< 1 µL/min/1e6 cells	137 mL/min/kg	2000 nM	965 nM	COc1cc(N2CCN(C(C)=O)CC2)ccc1Nc1nccc(-c2c[nH]c3cnccc23)n1	–
4 nM	–	6 µL/min/1e6 cells	–	10500 nM	72 nM	COc1cc(N2CCN(C)CC2)ccc1Nc1nccc(-c2c[nH]c3cnc(C)cc23)n1	–
7 nM	192 nM	–	–	5180 nM	46900 nM	C(=C\c1nccc(-c2c[nH]c3cnccc23)n1)/c1ccccc1	Activity (A-375): inactive
9 nM	168 nM	6 µL/min/1e6 cells	24 mL/min/kg	13700 nM	3170 nM	COc1cc(N2CCN(C)CC2)ccc1Nc1nccc(-c2cn(C)c3c(C)nccc23)n1	bioavailability [7]: 14%; solubility [10]: 4 µM (≈ 1.77 µg/mL)
4 nM	85 nM	21 µL/min/1e6 cells	–	1820 nM	1490 nM	COc1cc(N2CCN(C)CC2)ccc1Nc1nccc(-c2c[nH]c3cnccc23)n1	inhibition [11]: 83%; inhibition [12]: 90%; inhibition [13]: 92%

Source: ChEMBL document CHEMBL3421608, “Discovery and optimization of a novel series of Dyrk1B kinase inhibitors to explore a MEK resistance hypothesis” (J Med Chem, 2015)
